The results in this text go back to ChEMBL document CHEMBL1141667, “Synthesis and antimicrobial activities of 7-O-modified genistein derivatives” (2008).

Holding throughout (format): functional
The subject of one assay is Escherichia coli. Briefly: Antibacterial activity against Escherichia coli after 24 hrs by MTT assay. The gist of the method:
(§1)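 Broth microdilution MIC in MH medium. Compounds from a 50 mg/mL DMSO stock were serially diluted in medium. Inoculum was about 10⁵ cfu/mL, each concentration in triplicate, incubated at 37 °C for 24 h. MIC was read visually, then confirmed by adding PBS with 2 mg/mL MTT and incubating 4–5 h at room temperature. A compound-free medium control checked for any MTT effect on growth.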
(In general: Formazan colour is commonly taken as a measure of viable cells.)

The next assay has as its system Candida albicans. Nature of the assay: Antifungal activity against Candida albicans after 48 hrs by MTT assay. The gist of the method:
(§2)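 Antifungal MIC by microdilution in RPMI-1640 medium. Compounds came from a 50 mg/mL DMSO stock and were serially diluted. Inoculum was about 10⁵ cfu/mL, with triplicate wells per concentration, incubated at 37 °C for 48 h. MIC was judged visually, followed by PBS containing 2 mg/mL MTT for 4–5 h at room temperature for the colorimetric read. A compound-free control tested MTT interference.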

The next assay has as its system Aspergillus niger. Nature of the assay: Antifungal activity against Aspergillus niger after 48 hrs by MTT assay. In outline: as §2
A further assay concerns Pseudomonas fluorescens. Briefly: Antibacterial activity against Pseudomonas fluorescens after 24 hrs by MTT assay. In outline: as §1
The subject of another assay is Staphylococcus aureus. Nature of the assay: Antibacterial activity against Staphylococcus aureus after 24 hrs by MTT assay. In outline:
as §1

For the next assay, the system named is Bacillus subtilis. Briefly: Antibacterial activity against Bacillus subtilis after 24 hrs by MTT assay. The gist of the method: as §1
A further assay deals with Trichophyton rubrum. Briefly: Antifungal activity against Trichophyton rubrum after 48 hrs by MTT assay. The gist of the method: as §2

SMILES strings stand for the structures. In brackets after ≈: the same amount, converted by molar mass.

`O=c1c(-c2ccc(O)cc2)coc2cc(OCCCCNCc3ccco3)cc(O)c12`: the minimum inhibitory concentration (MIC) is above 50 µg/mL in the assay with Escherichia coli; above 50 µg/mL in the assay with Candida albicans; above 50 µg/mL against Aspergillus niger; 12 µg/mL (≈ 28.5 µM) against Pseudomonas fluorescens; 35.3 µg/mL (≈ 83.8 µM) in the assay with Staphylococcus aureus; above 50 µg/mL in the assay with Bacillus subtilis. Further, the MIC against Trichophyton rubrum is above 50 µg/mL.

Take `O=c1c(-c2ccc(O)cc2)coc2cc(OCCCCN3CCNCC3)cc(O)c12`: the MIC is above 50 µg/mL with Escherichia coli; above 50 µg/mL against Candida albicans; above 50 µg/mL against Aspergillus niger; 37.5 µg/mL (≈ 91.4 µM) in the assay on Pseudomonas fluorescens; 20.1 µg/mL (≈ 49 µM) with Staphylococcus aureus; 15.5 µg/mL (≈ 37.8 µM) in the assay with Bacillus subtilis. For the same compound, in the assay on Trichophyton rubrum, the MIC was above 50 µg/mL.

Turning to `O=c1c(-c2ccc(O)cc2)coc2cc(OCCCBr)cc(O)c12`, the MIC with Escherichia coli, against Candida albicans, against Aspergillus niger, with Pseudomonas fluorescens, in the assay on Staphylococcus aureus and in the assay on Bacillus subtilis was above 50 µg/mL in each case. The MIC in the assay with Trichophyton rubrum is above 50 µg/mL.

With `CCCN(CCC)CCOc1cc(O)c2c(=O)c(-c3ccc(O)cc3)coc2c1`, the minimal inhibitory concentration (MIC) in the assay with Escherichia coli is above 50 µg/mL; in the assay on Candida albicans it was above 50 µg/mL; in the assay on Aspergillus niger, above 50 µg/mL; in the assay with Pseudomonas fluorescens it was 47.5 µg/mL (≈ 120 µM); in the assay on Staphylococcus aureus, 41.2 µg/mL (≈ 104 µM); in the assay with Bacillus subtilis, above 50 µg/mL. Further, the minimal inhibitory concentration (MIC) in the assay on Trichophyton rubrum was above 50 µg/mL.

With `O=c1c(-c2ccc(O)cc2)coc2cc(OCCCCN3CCOCC3)cc(O)c12`, the minimum inhibitory concentration (MIC) is above 50 µg/mL with Escherichia coli; above 50 µg/mL in the assay with Candida albicans; above 50 µg/mL in the assay on Aspergillus niger; above 50 µg/mL in the assay with Pseudomonas fluorescens; 37.5 µg/mL (≈ 91.1 µM) in the assay with Staphylococcus aureus; 35.5 µg/mL (≈ 86.3 µM) in the assay with Bacillus subtilis. This compound returned an MIC in the assay on Trichophyton rubrum above 50 µg/mL.

Consider `O=c1c(-c2ccc(O)cc2)coc2cc(OCCCCN3CCCCC3)cc(O)c12`, for which the MIC in the assay on Escherichia coli, against Candida albicans, in the assay with Aspergillus niger, in the assay with Pseudomonas fluorescens, against Staphylococcus aureus and against Bacillus subtilis was above 50 µg/mL each time. Further, the minimum inhibitory concentration (MIC) against Trichophyton rubrum is above 50 µg/mL.

Turning to `O=c1c(-c2ccc(O)cc2)coc2cc(OCCCCn3cnc4ccccc43)cc(O)c12`, the MIC against Escherichia coli was above 50 µg/mL; in the assay on Candida albicans, above 50 µg/mL; against Aspergillus niger, above 50 µg/mL; against Pseudomonas fluorescens, above 50 µg/mL; with Staphylococcus aureus, 21.3 µg/mL (≈ 48.1 µM); against Bacillus subtilis it was above 50 µg/mL. In addition, in the assay with Trichophyton rubrum, the minimum inhibitory concentration (MIC) was above 50 µg/mL.

In the case of `O=c1c(-c2ccc(O)cc2)coc2cc(OCCn3ccnc3)cc(O)c12`, the minimal inhibitory concentration (MIC) in the assay on Escherichia coli, against Candida albicans, against Aspergillus niger, against Pseudomonas fluorescens, in the assay on Staphylococcus aureus and against Bacillus subtilis was above 50 µg/mL throughout. In addition, the MIC against Trichophyton rubrum was above 50 µg/mL.

Broadly, the MIC is the least concentration at which growth counts as inhibited. Lower therefore signals inhibition by little substance.
